In the library only some 2.4% were active in any assay of this set; here they are far more common.
HGIII-sPLA2 inh: Inhibits HGIII-sPLA2 liposome hydrolysis, primary screen. QFRET BODIPY PC-A2 liposome hydrolysis, fluorescence. inhibition, % at 12.2 µM. actives 0.56% (n = 370,000);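 active = inhibition above mean plus 3 SD of compounds lying within the high and low control bounds, cut at about 19% in these data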
Target sequence (Q9NZ20 whole entry, looked up): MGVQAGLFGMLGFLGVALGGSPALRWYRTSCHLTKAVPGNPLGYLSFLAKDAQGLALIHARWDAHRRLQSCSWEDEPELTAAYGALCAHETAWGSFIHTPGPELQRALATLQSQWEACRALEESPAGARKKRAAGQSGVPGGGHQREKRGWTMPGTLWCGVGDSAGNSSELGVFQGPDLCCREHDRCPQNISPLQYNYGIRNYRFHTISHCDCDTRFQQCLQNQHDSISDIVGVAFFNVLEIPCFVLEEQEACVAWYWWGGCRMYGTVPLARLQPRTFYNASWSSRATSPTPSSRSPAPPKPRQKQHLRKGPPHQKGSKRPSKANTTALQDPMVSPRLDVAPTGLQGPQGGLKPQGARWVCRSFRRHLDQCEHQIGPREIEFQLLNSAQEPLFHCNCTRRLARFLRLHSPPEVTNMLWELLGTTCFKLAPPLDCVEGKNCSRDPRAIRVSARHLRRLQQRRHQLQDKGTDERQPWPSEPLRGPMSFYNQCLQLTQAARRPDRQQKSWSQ
VIM-2 inh: inhibitors of Pseudomonas aeruginosa VIM-2 metallo-beta-lactamase | purified VIM-2, nitrocefin hydrolysis, epi-absorbance fluorescence | inhibition, % at 5.6 µM | actives 0.89% (n = 290,000) | AID 1527;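 active = inhibition above the mean of all tested compounds plus 3 SD, cutoff set per screening run, cut at about 7.5% in these data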;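 also: red hydrolysis product quenches plate fluorescence so inhibitors raise well fluorescence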
M18AAP inhibitor: blocks P. falciparum M18 aspartyl aminopeptidase; recombinant PfM18AAP, H-Glu-NHMec fluorogenic cleavage; inhibition, % at 7.35 µM; actives 1.2% (n = 290,000); AID 1822;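 active = inhibition above the campaign mean inhibition over all tested compounds plus 3 SD, cut at about 28% in these data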
IMP-1 inh: blocks Pseudomonas aeruginosa IMP-1 metallo-beta-lactamase; purified IMP-1, nitrocefin hydrolysis, epi-absorbance fluorescence; actives 0.45% (n = 290,000); inhibition, % at 5.6 µM;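 active = inhibition above the mean plus 3 SD of all compounds in the same screening run, cut at about 4.5% in these data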
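Assay system: purified IMP-1; Quantity: IMP-1 0.2 nM before substrate addition; Medium: HEPES buffer pH 7.1 with ZnSO4 and Brij 35; Incubation: 15 min enzyme–compound preincubation, then 25 min nitrocefin reaction, 25 °C; Signal: fluorescence quenching readout, ex 480/em 530 nm; Controls: DMSO with and without IMP-1; Repeats: singlicate testing.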
hGIII sPLA2 conf: human GIII-sPLA2 inhibition, confirmation; shares compounds with HGIII-sPLA2 inh; recombinant hGIII-sPLA2, BODIPY PC-A2 QFRET fluorescence; inhibition, % at 12.2 µM; actives 34% (n = 2,000);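 active = mean inhibition across triplicates above the hit cutoff set in the earlier primary screen, cut at about 19% in these data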
535nm interf: 535nm fluorescence interference, HGIII-sPLA2 counter-screen | shares compounds with HGIII-sPLA2 inh | inhibition, % at 12.2 µM | BODIPY FL product fluorescence interference, QFRET | actives 8.5% (n = 2,000);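 active = average inhibition above the solvent-only control mean plus 3 SD, cut at about 6% in these data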
535nm interf DR: counter-screen for HGIII-sPLA2 inhibitors: 535nm fluorescence interference, dose response. shares compounds with HGIII-sPLA2 inh. BODIPY FL product fluorescence interference, cell-free. IC50, µM. 240 tested, under 10 active. AID 743455;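 active = IC50 at or below 10 µM; inactive = IC50 above 10 µM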
Hits are given with their value; 0 = inactive; - = no result shown.

SMILES	HGIII-sPLA2 inh	VIM-2 inh	M18AAP inhibitor	IMP-1 inh	hGIII sPLA2 conf	535nm interf	others
C[C@H]1CN([C@@H](C)CO)S(=O)(=O)c2ccc(Br)cc2O[C@H]1CN(C)C(=O)c1ccccc1F	0	-	-	-	-	-
COCCn1c(=N)c(C(=O)NCCc2ccc(OC)cc2)cc2c(=O)n3cccc(C)c3nc21	0	0	0	0	-	-
CCc1cnc(Nc2nc(C(N)c3ccccc3Cl)cs2)nc1 (centres undefined)	26	-	-	-	0	0
NC(=O)C1CCN(c2nc(-c3ccc(Br)cc3)cs2)CC1	23	0	0	0	0	0
Cn1c(SCC(=O)CC(=O)Nc2ccccc2)nnc1-c1ccc(O)cc1	0	0	0	0	-	-
Cc1cc(=O)oc(C)c1C(=O)Nc1ccccc1F	25.5	0	0	0	0	0
CCN(CC)c1ccc(C=Nc2ccccc2)c(O)c1	0	0	0	0	-	-
COc1ccc(NC2CCCN(Cc3cccc4cnccc34)C2)cc1 (centres undefined)	20	0	0	0	0	0
NC(c1csc(NC(=O)Nc2ccccc2)n1)C1CCCCC1 (centres undefined)	22.3	-	-	-	0	0
CC(C)(C)c1ccc(CNc2nc(-c3ccccn3)nnc2-c2ccccc2)cc1	39.5	-	-	-	0	0
Cc1ccc(Nc2n[nH]c(=S)s2)c(C)c1	19.8	-	-	-	29.5	0	535nm interf DR=0
Cc1ccc(NC(=S)NNC(=O)CSc2nnc(-c3ccc(C)cc3)n2C2CCCCC2)cc1	24	-	-	-	0	0
CC(=O)Nc1cccc(-c2nnc(SCC(=O)N3CCCCC3)n2C)c1	0	0	0	0	-	-
N#CC(C#N)c1ccnc2ccccc12	19.4	-	-	-	0	0
Brc1csc(C=Nc2ccc3c(c2)OCCOCCOCCOCCO3)c1	0	0	0	0	-	-
COCCCOc1cc(NCc2ccccc2)c2ncn(C(C)C)c2c1	0	-	-	-	-	-
CC(=O)NNc1nc(-c2ccccc2)c2cc(Cl)ccc2n1	0	-	-	-	-	-
COc1cc(OC)cc(-c2c(-c3cccs3)c3cc(-c4ccc5[nH]ccc5c4)ccc3n2C)c1	20	-	-	-	37	8.7
CSc1ccccc1NC(=O)Cn1c([N+](=O)[O-])cnc1C	0	0	0	0	-	-
O=C(CNC1CCCC1)Nc1cc(Cl)ccc1[N+](=O)[O-]	21.1	0	0	0	0	0
Cc1ccc(NC(=O)COC(=O)c2cc(Cl)ccc2[N+](=O)[O-])c(C)c1	20	0	0	0	0	0
COc1ccc(S[C@]2(C(=O)N3CCOCC3)CC(=O)N(C(=O)CCc3ccccc3)[C@@H]2c2ccc(OC)cc2)cc1	0	-	-	-	-	-
Cc1ccc(CN2CCC[C@]3(N[C@H](c4ccc(C(F)(F)F)cc4)[C@@H]4C(=O)N(Cc5ccccc5)C(=O)[C@@H]43)C2=O)cc1	0	-	-	-	-	-
Cc1ccc(-c2cc(-c3ccccc3[N+](=O)[O-])[nH]n2)c(O)c1	0	0	0	0	-	-
Cc1ccccc1NC(=O)c1c(C)cc(=O)oc1C	22.7	0	0	0	0	0
SMILES	HGIII-sPLA2 inh	VIM-2 inh	M18AAP inhibitor	IMP-1 inh	hGIII sPLA2 conf	535nm interf	others
CN(C)c1ccc(C=c2c3cc([N+](=O)[O-])ccc3n3c2cc(-c2ccccc2)[n+]3C)cc1	48	-	-	-	98	0	535nm interf DR=0
COc1ccc(CN2C[C@]3(C=C4CCCCC4n4c(=O)n(-c5ccccc5)c(=O)n43)N=C2NC(=O)c2ccccc2)c(OC)c1 (some centres undefined)	0	-	-	-	-	-
CCCCCC[C@@H](CN(CCCC)S(C)(=O)=O)c1ccccc1	0	-	-	-	-	-
COc1cccc(NC(=O)c2cccc(S(=O)(=O)N3CCN(Cc4ccccc4)CC3)c2)c1	0	-	-	-	-	-
CN(C)c1ccc(C(c2ccc(N(C)C)cc2)c2ccc([N+](=O)[O-])cc2)cc1	19.6	0	0	0	0	9.2
Nn1c(SCC(=O)NC2CCCCC2)nnc1-c1cc(-c2ccc(F)cc2)n[nH]1	0	-	-	-	-	-
CN=c1scc(C)n1/N=C/c1cc(Br)c(O)c(Br)c1	0	0	0	0	-	-
C=CCn1c(-c2ccoc2C)n[nH]c1=S	0	0	0	0	-	-
Cn1c(C(=O)NCC2CCCO2)cc2c(=O)[nH]c3ccccc3c21 (centres undefined)	0	0	0	0	-	-
CCSC1=NCCN1S(=O)(=O)c1ccc(Cl)cc1	22	0	0	0	0	0
N#Cc1ccc(C(=O)Nc2nc3ccccc3[nH]2)cc1	22.9	0	0	0	0	0
C[C@H](O)[C@@H]1CN2CCc3c([nH]c4c(-c5ccccc5)cccc34)[C@@H]2C[C@@H]1N(C)C(=S)NCCc1ccccc1	0	-	-	-	-	-
CCCN(CCC)C(=O)c1oc2ccccc2c1NC(=O)Cc1cccc(OC)c1	20	0	0	0	0	0
O=C(O)c1c[nH]c2nccnc12	0	-	-	-	-	-
COC(=O)C1CCN(C(=O)c2oc3c(Cl)cc(C)cc3c2C)CC1	0	0	0	0	-	-
Cc1ccc(S(=O)(=O)N2CCCC2c2cccc3[nH]cc(C)c23)cc1 (centres undefined)	0	-	-	-	-	-
CCCCn1c(N)c(N(CCOC)C(=O)c2ccc(F)c(S(=O)(=O)N3CCOCC3)c2)c(=O)[nH]c1=O	20	-	-	-	0	0
COc1ccc2c(c1)OC[C@H]1[C@H]2N2C(=O)c3cc(OC)c(OC)cc3NC(=O)[C@@]2(C)[C@H]1c1ccccc1	31	-	-	-	0	0
CN(C)c1ccc(NC(=O)/C=C/c2c(Cl)cccc2Cl)cc1	30.6	0	0	0	0	8.4
CCOC(=O)NC(=O)C(=CNc1ccccc1OC)C(=O)NC(=O)OCC	21	0	0	0	0	0
CCCn1ncc2c(Nc3ccc(C)c(C)c3)ncnc21	0	0	0	0	-	-
CN=C1NC(C)(C)C2CCC(C)(CC2)S1	0	-	-	-	-	-
C[C@@H]1CN([C@@H](C)CO)S(=O)(=O)c2ccc(Br)cc2O[C@@H]1CN(C)S(=O)(=O)c1ccc(F)cc1	0	-	-	-	-	-
COc1ccc(C(=O)NNC(=O)COc2ccc(Cl)cc2)c(OC)c1	25	0	0	0	0	0
COc1ccc(Cn2c(C)nc3c(c2=O)c2nc4ccccc4nc2n3Cc2ccco2)cc1	0	-	-	-	-	-
SMILES	HGIII-sPLA2 inh	VIM-2 inh	M18AAP inhibitor	IMP-1 inh	hGIII sPLA2 conf	535nm interf	others
O=C(N/N=C/c1cc(Br)cc(Br)c1O)c1cccc(N2CCCC2=O)c1	28.3	0	0	0	23.8	0
C=CCNC(=S)N/N=C/c1ccc(C)c([N+](=O)[O-])c1	0	0	0	0	-	-
Fc1ccc(-n2c(-c3ccc4c(c3)OCO4)n[nH]c2=S)cc1Cl	23	0	0	0	34	0	535nm interf DR=0
COc1ccc(NC(=S)N(CCC(C)C)C2CCN(C(C)C)CC2)cc1Cl	0	0	0	0	-	-
O=C(CN1C(=O)S/C(=C\c2ccccc2F)C1=O)NC1C=CS(=O)(=O)C1 (centres undefined)	0	0	0	0	-	-
O=c1[nH]c(NNC(=S)NCc2ccccc2)nc2c1C1(CCCCC1)Cc1ccccc1-2	23	0	0	0	32	9.4
CC(C1CC2CCC1C2)N1CC(O)=C(c2nc3ccccc3[nH]2)C1=N (centres undefined)	27.6	0	0	0	20.7	0
COc1ccc(O)c(/C=N/NS(=O)(=O)c2ccc(C)cc2)c1	0	0	0	0	-	-
CC(=O)Nc1ccc(NC(=S)NC(=O)c2ccc([N+](=O)[O-])cc2)cc1	24	0	0	0	0	0
COC(=O)[C@@]12CCCCC3=C1N(CCC3)C(=O)[C@H]2CC(=O)NCCCCc1ccccc1	0	-	-	-	-	-
CCOc1ccc(-n2c(SCC(=O)Nc3ccc4cn[nH]c4c3)nnc2-c2ccc(C(C)(C)C)cc2)cc1	0	-	-	-	-	-
CCCCCC[N+](C)(C)CC/C=C1/c2ccccc2Sc2ccc(Cl)cc21	19	0	0	0	0	0
